Test results: ChEMBL document CHEMBL5674882, “Benzolactam-related compounds promote apoptosis of HIV-infected human cells via protein kinase C-induced HIV latency reversal” (J Biol Chem, 2019)
Activity calls are given as the source filed them. The rule behind the calls is not given here.

Assays:
U1 [1] = test: Induction of apoptosis in human U1 cells assessed as caspase-3 activation at 1 uM incubated for 24 hrs by flow cytometry; format: functional
Method in brief: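 Cells fixed in 1% paraformaldehyde, permeabilized, stained 30 min on ice with anti-active caspase-3 mAb, and analysed by flow cytometry. Three independent experiments.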

[2] = Toxicity in human CD4+ T-cells assessed as elevation of supernatant cytokine concentrations of IL-6 incubated for 24 hrs by bead-based immunoassay; details: cd4+ t cell
Method in brief: (§1)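 Purified CD4+ T-cells from healthy donors treated 24 h with 1 μm drug, 1 μm JQ1, or the combination. IL-2, IL-5, IL-6, IL-13, TNFα and IFN-γ in supernatants measured by flow-cytometry bead-based Th1/Th2 immunoassay. Run in duplicate.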

J-Lat 6.3 (Homo sapiens) = test: Induction of apoptosis in human J-Lat 6.3 cells at 1 uM incubated for 48 hrs after pre-incubated for 2 hrs with 20 uM caspase inhibitor Q-VD-Oph by propidium iodide/annexin-V staining based flow cytometry
[3] = Toxicity in human CD4+ T-cells assessed as elevation of supernatant cytokine concentrations of IL-5 incubated for 24 hrs in presence of JQ1 by bead-based immunoassay; details: cd4+ t cell; method in brief: as §1
[4] = target: T1, Protein kinase C (PKC) (Homo sapiens) (UniProt O94806+P41743+P17252+P05129+Q05655+P05771+Q05513+Q02156+P24723+Q15139+Q04759); test: (§2) Activation of PKC in human ACH-2 cells infected with latent HIV-1 assessed as reversal of HIV-1 latency by measuring increase in p24 antigen level incubated for 48 hrs by chemiluminescent enzyme immunoassay; format: cell-based; details: ACH-2 cell line, filed as activator
Protein kinase C (PKC) [5] = test: as §2; format: cell-based; details: ach-2 cell line
ACH-2 cell line = test: Induction of apoptosis in human ACH-2 cells assessed as cleaved-PARP level at 1 uM incubated for 24 hrs by flow cytometry (reference value: 1.64%); format: functional
Method in brief: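 Cells fixed, permeabilized, stained on ice with anti-cleaved PARP (Asp-214) mAb; % cleaved-PARP cells by flow cytometry. Means ± S.D. of three independent experiments.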

U1 [6] = test: Induction of apoptosis in human U1 cells at 1 uM after 48 hrs by PI/annexin-V staining based flow cytometry; format: functional
[7] = target: T1, Protein kinase C (PKC) (Homo sapiens); test: Synergistic activation of PKC in human U1 cells infected with latent HIV-1 assessed as reversal of HIV-1 latency by measuring increase in p24 antigen level at 25 nM incubated for 48 hrs in presence of 100 nM JQ1 by chemiluminescent enzyme immunoassay relative to compound alone; format: cell-based; details: filed as activator
Method in brief: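 U1 cells at 5 × 10^5 cells/ml incubated 48 h with test agent alone or plus 100 nm JQ1. Supernatant p24 antigen quantified by automated immunoassay. Fold reactivation computed versus the same agent without JQ1. Mean ± S.D. of three independent experiments.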

Protein kinase C (PKC) [8] = test: Activation of PKC in human J-Lat 10.6 cells infected with latent HIV-1 assessed as reversal of HIV-1 latency by measuring increase of GFP-positive cells at 1 to 10000 nM incubated for 24 hrs by flow cytometry; format: cell-based
Method in brief: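 J-Lat 10.6 or J-Lat 6.3 cells (5 × 10^5 cells/ml) incubated 24 h with graded drug concentrations; % GFP-positive cells determined by flow cytometry. Means ± S.D. of three independent experiments.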

CD4+ T cell = test: Induction of apoptosis in CCL19-induced human CD4+ T-cells infected with latent HIV-1 assessed as caspase-3 activation at 1 uM incubated for 48 hrs by FACS; format: functional, cell-based
Method in brief: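 Latency model: healthy-donor CD4+ T-cells given 100 nM CCL19 for 2 days, infected with HIV-1 NL4-3, kept 5 days in IL-2. Stimulated 2 days with 1 µM drug or 100 nM PMA plus 2 µM ionomycin. Cells fixed and permeabilized, co-stained with anti-p24 and anti-active caspase-3 mAbs; active caspase-3 read by flow cytometry separately in p24+ and p24− cells. Two donors.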

[9] = Toxicity in human CD4+ T-cells assessed as elevation of supernatant cytokine concentrations of IFNgamma incubated for 24 hrs in presence of JQ1 by bead-based immunoassay; details: cd4+ t cell; method in brief: as §1
U1 [10] = test: Induction of apoptosis in human U1 cells at 1 uM incubated for 48 hrs by propidium iodide/annexin-V staining based flow cytometry (reference value: 3.16%); format: functional
[11] = target: T1, Protein kinase C (PKC) (Homo sapiens); test: Activation of PKC in human U1 cells infected with latent HIV-1 assessed as reversal of HIV-1 latency by measuring increase in p24 antigen level at 1 to 10000 nM incubated for 48 hrs by chemiluminescent enzyme immunoassay; format: cell-based; details: filed as activator, dose 1-10000 nM
Method in brief: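 ACH-2 or U1 cells (5 × 10^5 cells/ml) incubated 48 h with graded drug concentrations. Supernatant p24 antigen measured by automated chemiluminescent immunoassay. EC50 calculated taking the maximum response with excess PMA as 100%. Means ± S.D. of three independent experiments.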

[12] = Toxicity in human A3.01 cells assessed as reduction in cell viability after 48 hrs by WST8 assay; format: cell-based
Method in brief: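 Parental, uninfected lines (A3.01 for ACH-2, U937 for U1) at 5 × 10^5 cells/ml cultured with or without drug. Viable cells read at 48 h (day 2) and expressed as % of untreated control. CC50 taken as the concentration lowering viability by 50%.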

[13] = target: T1, Protein kinase C (PKC) (Homo sapiens); test: Activation of PKC in CCL19-induced human CD4+ T-cells infected with latent HIV-1 assessed as reversal of HIV-1 latency by measuring increase in p24 antigen level at 1 uM incubated for 48 hrs by chemiluminescent enzyme immunoassay; format: cell-based; details: CD4+ T cell, filed as activator
U1 [14] = test: Induction of apoptosis in human U1 cells at 1 uM incubated for 48 hrs after pre-incubated for 2 hrs with 20 uM caspase inhibitor Q-VD-Oph by propidium iodide/annexin-V staining based flow cytometry; format: functional, cell-based
Method in brief: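 ACH-2 or U1 cells pretreated 2 h with 20 µM pan-caspase inhibitor Q-VD-Oph, then exposed to 1 µM compound for 48 h. Annexin-V/PI staining by flow cytometry; apoptotic proportions compared with and without Q-VD-Oph. Mean ± S.D.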

[15] = target: T1, Protein kinase C (PKC) (Homo sapiens); test: Activation of PKC in human J-Lat 6.3 cells infected with latent HIV-1 assessed as reversal of HIV-1 latency by measuring increase of GFP-positive cells at 10 uM in presence of PKC theta/delta/epsilon/eta inhibitor PKCtheta/delta inhibitor incubated for 24 hrs by flow cytometry; format: cell-based
Method in brief: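 J-Lat 6.3 cells pretreated 3 h with a PKC inhibitor: Gö 6983 1 µM, Gö 6976 1 µM, GF 109203X 1 µM, PKCθ/δ inhibitor 10 µM, or Rottlerin 1 µM. Then exposed to 10 µM compound for 24 h; GFP-positive cells counted by flow cytometry. Mean ± S.D.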

SMILES: CCCCCCCCCCc1ccc2c(c1)N(C)[C@@H](C(C)C)C(=O)N[C@H](CO)C2
- Activity (U1 [1]): 24.9%
- Activity [2]: Toxic
- Activity (J-Lat 6.3 (Homo sapiens)): inactive
- Activity [3]: Non-Toxic
- Activity [4]: Dose-Dependent Effect
- EC50 (Protein kinase C (PKC) [5]): 0.025 µM
- Activity (ACH-2 cell line): 21.5%
- Activity (U1 [6]): 30.4%
- fold change (FC) [7]: 22.9
- EC50 (Protein kinase C (PKC) [8]): 10.6 µM
- Activity (CD4+ T cell): Active
- Activity [9]: Non-Toxic
- Activity (U1 [10]): 28.4%
- Activity [11]: Active
- CC50 at 48 h [12]: 21.1 µM
- Activity [13]: Active
- Activity (U1 [14]): inactive
- Activity [15]: inactive
